The source made the active and inactive calls. The rule behind the calls is not given here.
What was measured:
MV4-11 [1] = assay: Induction of apoptosis in human MV4-11 cells assessed as viable cells at 10 x GI50 concentration incubated for 24 hrs by annexin V-FITC and propidium iodide staining based flow cytometry (reference value: 84.68 %); format: functional
U-937 [2] = assay: Induction of apoptosis in human U937 cells assessed as early apoptotic cells at 20 x GI50 concentration incubated for 24 hrs by annexin V-FITC and propidium iodide staining based flow cytometry (reference value: 1.81 %); format: functional
[3] = target: Cyclin-dependent kinase 2/cyclin E1 (Homo sapiens, UniProt P24941); assay: Inhibition of CDK2/cyclin E (unknown origin) using histone 1 protein substrate incubated for 120 mins measured after 40 mins incubation under dark by ADP-glo based luminescence assay; format: protein-complex assay
How it was run: (§1)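 In-house ADP-Glo assay with 2 mM DMSO stocks. Kinases were CDK1/cyclin B at 1 nM, CDK2/cyclin E1 at 10 nM and CDK7/cyclin H/MAT1 at 40 nM. Substrate was histone 1 for CDK1 and CDK2, and a RNA pol II CTD peptide for CDK7. Compound at 8–10 concentrations, 1:3 serial, final DMSO 0.5%. Reactions ran 60–120 min at room temperature, then ADP-Glo reagent 40 min in the dark, then detection reagent 40 min, read by luminescence. Ki was derived from IC50 by Cheng-Prusoff.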

MV4-11 [4] = assay: Induction of apoptosis in human MV4-11 cells assessed as viable cells at 20 x GI50 concentration incubated for 48 hrs by annexin V-FITC and propidium iodide staining based flow cytometry (reference value: 91.87 %); format: functional
CDK7/Cyclin H/MNAT1 = CDK7/Cyclin H/MNAT1 (Homo sapiens, UniProt P50613); assay: Inhibition of CDK7/cyclin H/MAT1 (unknown origin) using HYSPTSPSYSPTSPSYSPTSPSKKKK-O substrate incubated for 120 mins measured after 40 mins incubation under dark by ADP-glo based luminescence assay; format: protein-complex assay; how it was run: as §1
Chain of CDK7/Cyclin H/MNAT1 (P51946 whole entry): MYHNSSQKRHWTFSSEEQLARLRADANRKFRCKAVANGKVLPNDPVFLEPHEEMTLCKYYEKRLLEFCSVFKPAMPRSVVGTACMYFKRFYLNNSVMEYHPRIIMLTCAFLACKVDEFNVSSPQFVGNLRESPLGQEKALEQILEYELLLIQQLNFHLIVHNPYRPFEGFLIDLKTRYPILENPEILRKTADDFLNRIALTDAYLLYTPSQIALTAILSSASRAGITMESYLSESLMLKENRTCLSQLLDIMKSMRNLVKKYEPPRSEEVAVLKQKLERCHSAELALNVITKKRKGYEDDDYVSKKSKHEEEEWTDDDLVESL
Chain of CDK7/Cyclin H/MNAT1 (P50613 whole entry): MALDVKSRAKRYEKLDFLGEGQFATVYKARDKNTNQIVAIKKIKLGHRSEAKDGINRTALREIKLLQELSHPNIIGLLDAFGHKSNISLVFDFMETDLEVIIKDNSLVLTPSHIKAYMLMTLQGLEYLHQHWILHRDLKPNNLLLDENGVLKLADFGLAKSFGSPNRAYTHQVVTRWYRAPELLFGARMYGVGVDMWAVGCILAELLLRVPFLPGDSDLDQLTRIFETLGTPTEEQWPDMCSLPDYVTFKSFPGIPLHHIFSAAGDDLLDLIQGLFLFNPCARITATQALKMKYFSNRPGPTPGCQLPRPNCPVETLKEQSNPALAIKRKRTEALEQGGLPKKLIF
Chain of CDK7/Cyclin H/MNAT1 (P51948 whole entry, further chain): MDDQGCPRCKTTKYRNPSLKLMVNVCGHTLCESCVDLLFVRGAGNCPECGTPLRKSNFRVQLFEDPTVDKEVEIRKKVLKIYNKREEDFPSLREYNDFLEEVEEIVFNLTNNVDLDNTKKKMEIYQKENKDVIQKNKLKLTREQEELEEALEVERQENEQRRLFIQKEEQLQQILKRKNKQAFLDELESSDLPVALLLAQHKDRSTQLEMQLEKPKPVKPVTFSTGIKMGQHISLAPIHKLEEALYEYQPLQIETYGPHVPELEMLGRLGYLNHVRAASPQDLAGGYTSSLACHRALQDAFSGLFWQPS

[5] = target: Receptor-type tyrosine-protein kinase FLT3 (Homo sapiens) (UniProt P36888); assay: Inhibition of FLT3-mediated signalling pathway in human MV4-11 cells assessed as inhibition of STAT5 phosphorylation upto 20 x GI50 concentration incubated for 6 hrs by western blot analysis; format: cell-based
Chain of Receptor-type tyrosine-protein kinase FLT3 (Homo sapiens) (P36888 whole entry): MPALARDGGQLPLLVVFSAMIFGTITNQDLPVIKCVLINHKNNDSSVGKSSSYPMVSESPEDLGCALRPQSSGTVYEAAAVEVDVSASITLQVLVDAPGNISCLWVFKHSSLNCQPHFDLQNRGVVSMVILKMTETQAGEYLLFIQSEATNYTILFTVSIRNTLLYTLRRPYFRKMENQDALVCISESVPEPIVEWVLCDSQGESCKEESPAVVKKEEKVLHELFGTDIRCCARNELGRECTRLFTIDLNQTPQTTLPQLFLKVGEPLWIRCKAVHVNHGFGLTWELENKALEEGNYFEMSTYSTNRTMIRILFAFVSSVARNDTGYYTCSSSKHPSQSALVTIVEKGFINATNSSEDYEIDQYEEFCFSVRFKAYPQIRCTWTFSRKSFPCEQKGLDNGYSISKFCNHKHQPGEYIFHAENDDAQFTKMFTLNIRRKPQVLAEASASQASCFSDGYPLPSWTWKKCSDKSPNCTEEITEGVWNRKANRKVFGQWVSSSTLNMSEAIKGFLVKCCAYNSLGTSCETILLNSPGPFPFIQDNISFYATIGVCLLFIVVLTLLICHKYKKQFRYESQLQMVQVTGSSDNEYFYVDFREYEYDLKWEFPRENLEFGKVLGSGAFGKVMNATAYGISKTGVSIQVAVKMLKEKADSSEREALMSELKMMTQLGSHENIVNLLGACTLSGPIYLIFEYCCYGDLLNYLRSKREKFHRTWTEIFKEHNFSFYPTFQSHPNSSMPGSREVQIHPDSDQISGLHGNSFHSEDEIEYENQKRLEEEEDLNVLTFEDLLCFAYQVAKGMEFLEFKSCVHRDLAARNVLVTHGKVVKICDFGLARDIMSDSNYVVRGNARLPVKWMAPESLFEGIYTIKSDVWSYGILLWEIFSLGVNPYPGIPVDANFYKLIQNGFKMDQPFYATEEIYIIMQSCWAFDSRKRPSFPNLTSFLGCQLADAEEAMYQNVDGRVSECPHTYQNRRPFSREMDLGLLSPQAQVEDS
How it was run: (§2)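 Cells lysed in phosphate lysis buffer with protease inhibitors and protein quantified. Western blots probed phospho and total STAT5, AKT, ERK, S6RP and eIF4E, plus full-length and cleaved PARP and caspase-3, with β-actin as loading control. At least two independent experiments.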

MV4-11 [6] = assay: Antiproliferative activity against human MV4-11 cells incubated for 72 hrs by resazurin assay; format: functional
How it was run: (§3)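 Cells seeded and pre-incubated 24 h at 37 °C, 5% CO2, then given a five-fold dilution series of compound (from 10 mM DMSO stock) in medium, in triplicate. Resazurin added after 72 h exposure, 4 h in dark at 37 °C. Fluorescence read at 570/585 nm, normalised to DMSO vehicle. GI50 by non-linear regression; mean ± SD of at least two replicates.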

[7] = target: Receptor-type tyrosine-protein kinase FLT3 (Homo sapiens) (UniProt P36888); assay: Inhibition of FLT3-mediated signalling pathway in human MV4-11 cells assessed as inhibition of eIF4E phosphorylation upto 20 x GI50 concentration incubated for 6 hrs by western blot analysis; format: cell-based; how it was run: as §2
U-937 [8] = assay: Induction of apoptosis in human U937 cells assessed as viable cells at 10 x GI50 concentration incubated for 48 hrs by annexin V-FITC staining based flow cytometry (reference value: 86.25 %); format: functional
[9] = Inhibition of FLT3 Y591-V592insVDFREYEYD mutant (unknown origin) incubated for 120 mins by ADP-glo based luminescence assay; parameters: species or system Homo sapiens
U-937 [10] = assay: Induction of apoptosis in human U937 cells assessed as late apoptotic cells at 5 x GI50 concentration incubated for 24 hrs by annexin V-FITC and propidium iodide staining based flow cytometry (Rvb =10.30 %); format: functional
[11] = Antiproliferative activity against human MOLM-13 cells harboring FLT3-ITD mutant assessed as reduction in cell viability after 72 hrs by resazurin assay; format: functional; conditions: MOLM-13, 72 h; how it was run: as §3
U-937 [12] = assay: Induction of apoptosis in human U937 cells assessed as viable cells at 20 x GI50 concentration incubated for 48 hrs by annexin V-FITC staining based flow cytometry (reference value: 86.25%); format: functional
MV4-11 [13] = assay: Induction of apoptosis in human MV4-11 cells assessed as late apoptotic cells at 1 x GI50 concentration incubated for 48 hrs by annexin V-FITC and propidium iodide staining based flow cytometry (reference value: 6.59 %); format: functional
MV4-11 [14] = assay: Induction of apoptosis in human MV4-11 cells assessed as necrotic cells at 20 x GI50 concentration incubated for 48 hrs by annexin V-FITC and propidium iodide staining based flow cytometry (reference value: […] %); format: functional
MV4-11 [15] = assay: Induction of apoptosis in human MV4-11 cells assessed as viable cells at 10 x GI50 concentration incubated for 48 hrs by annexin V-FITC and propidium iodide staining based flow cytometry (reference value: 91.87 %); format: functional
[16] = target: Receptor-type tyrosine-protein kinase FLT3 (Homo sapiens, UniProt P36888, R595-E596INSEY); assay: Inhibition of FLT3 R595_E596insEY mutant (unknown origin) incubated for 120 mins by ADP-glo based luminescence assay
Chain of Receptor-type tyrosine-protein kinase FLT3 (Homo sapiens, UniProt P36888, R595-E596INSEY) (P36888 whole entry, looked up, stated change not applied): as the sequence (P36888 whole entry) above

[17] = target: Receptor-type tyrosine-protein kinase FLT3 (Homo sapiens) (UniProt P36888); assay: Inhibition of FLT3-mediated signalling pathway in human U-937 cells assessed as inhibition of S6RP phosphorylation upto 20 x GI50 concentration incubated for 6 hrs by western blot analysis; format: cell-based; how it was run: as §2
[18] = target: Receptor-type tyrosine-protein kinase FLT3 (Homo sapiens) (UniProt P36888); assay: Inhibition of FLT3-mediated signalling pathway in human MV4-11 cells assessed as inhibition of AKT phosphorylation upto 20 x GI50 concentration incubated for 6 hrs by western blot analysis; format: cell-based; how it was run: as §2
K562 = assay: Antiproliferative activity against human K562 cells harboring FLT3 knockout gene assessed as reduction in cell viability after 72 hrs by resazurin assay; format: functional; how it was run: as §3
MV4-11 [19] = assay: Induction of apoptosis in human MV4-11 cells assessed as late apoptotic cells at 10 x GI50 concentration incubated for 48 hrs by annexin V-FITC and propidium iodide staining based flow cytometry (reference value: 6.59 %); format: functional
[20] = target: Receptor-type tyrosine-protein kinase FLT3 (Homo sapiens, UniProt P36888, ITD); assay: Inhibition of FLT3 ITD mutant (unknown origin) using Glu/Tyr peptide substrate incubated for 80 mins measured after 40 mins incubation under dark by ADP-glo based luminescence assay
Chain of Receptor-type tyrosine-protein kinase FLT3 (Homo sapiens, UniProt P36888, ITD) (P36888 whole entry, looked up, stated change not applied): as the sequence (P36888 whole entry) above

U-937 [21] = assay: Induction of apoptosis in human U937 cells assessed as late apoptotic cells at 5 x GI50 concentration incubated for 48 hrs by annexin V-FITC staining based flow cytometry (Rvb =9.82 %); format: functional
U-937 [22] = assay: Induction of apoptosis in human U937 cells assessed as necrotic cells at 1 x GI50 concentration incubated for 48 hrs by annexin V-FITC staining based flow cytometry (reference value: 1.16 %); format: functional
[23] = target: Receptor-type tyrosine-protein kinase FLT3 (Homo sapiens) (UniProt P36888); assay: Inhibition of FLT3-mediated signalling pathway in human U-937 cells assessed as inhibition of AKT phosphorylation upto 20 x GI50 concentration incubated for 6 hrs by western blot analysis; format: cell-based; how it was run: as §2
U-937 [24] = assay: Induction of apoptosis in human U937 cells assessed as viable cells at 5 x GI50 concentration incubated for 24 hrs by annexin V-FITC and propidium iodide staining based flow cytometry (reference value: 86.80 %); format: functional

## CC(=O)N1CCN(c2ccc(Nc3nccc(-c4cn(C)c5ncccc45)n3)cc2)CC1
MV4-11 [1]
  Activity: 75%
U-937 [2]
  Activity: 2.63%
[3]
  Ki: > 5000 nM
MV4-11 [4]
  Activity: 64.18%
CDK7/Cyclin H/MNAT1
  Ki: > 5000 nM
[5]
  inhibition: Active
MV4-11 [6]
  GI50: 74 nM
[7]
  inhibition: Active
U-937 [8]
  Activity: 83.36%
[9]
  Ki: 185 nM
U-937 [10]
  Activity: 9.79%
[11]
  GI50: 23 nM
U-937 [12]
  Activity: 80.33%
MV4-11 [13]
  Activity: 6.95%
MV4-11 [14]
  Activity: 32.08%
MV4-11 [15]
  Activity: 72.29%
[16]
  Ki: 77 nM
[17]
  inhibition: Active
[18]
  inhibition: Active
K562
  GI50: > 10000 nM
MV4-11 [19]
  Activity: 23.5%
[20]
  Ki: 2 nM
U-937 [21]
  Activity: 8.16%
U-937 [22]
  Activity: 1.4%
[23]
  inhibition: Active
U-937 [24]
  Activity: 86.36%

From ChEMBL document CHEMBL4813946, “Discovery of novel 4-azaaryl-N-phenylpyrimidin-2-amine derivatives as potent and selective FLT3 inhibitors for acute myeloid leukaemia with FLT3 mutations” (Eur J Med Chem, 2021)
